Assay [1] deals with LNCaP. Put plainly: Antiproliferative activity against human LNCAP cells after 7 days by MTT assay. The class given is functional, cell-based. To be noted: 168 h. The method, boiled down: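 LNCaP cell growth measured by MTT assay. GI50, the concentration giving 50% growth inhibition, was obtained by nonlinear regression of dose–response curves pooled from at least three independent experiments; SEM < 10%.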
Background: Tetrazolium dyes change colour on reduction, which living cells bring about.

Assay [2] concerns the target T1, Androgen receptor (Homo sapiens) (UniProt P10275).
T1 sequence (whole entry): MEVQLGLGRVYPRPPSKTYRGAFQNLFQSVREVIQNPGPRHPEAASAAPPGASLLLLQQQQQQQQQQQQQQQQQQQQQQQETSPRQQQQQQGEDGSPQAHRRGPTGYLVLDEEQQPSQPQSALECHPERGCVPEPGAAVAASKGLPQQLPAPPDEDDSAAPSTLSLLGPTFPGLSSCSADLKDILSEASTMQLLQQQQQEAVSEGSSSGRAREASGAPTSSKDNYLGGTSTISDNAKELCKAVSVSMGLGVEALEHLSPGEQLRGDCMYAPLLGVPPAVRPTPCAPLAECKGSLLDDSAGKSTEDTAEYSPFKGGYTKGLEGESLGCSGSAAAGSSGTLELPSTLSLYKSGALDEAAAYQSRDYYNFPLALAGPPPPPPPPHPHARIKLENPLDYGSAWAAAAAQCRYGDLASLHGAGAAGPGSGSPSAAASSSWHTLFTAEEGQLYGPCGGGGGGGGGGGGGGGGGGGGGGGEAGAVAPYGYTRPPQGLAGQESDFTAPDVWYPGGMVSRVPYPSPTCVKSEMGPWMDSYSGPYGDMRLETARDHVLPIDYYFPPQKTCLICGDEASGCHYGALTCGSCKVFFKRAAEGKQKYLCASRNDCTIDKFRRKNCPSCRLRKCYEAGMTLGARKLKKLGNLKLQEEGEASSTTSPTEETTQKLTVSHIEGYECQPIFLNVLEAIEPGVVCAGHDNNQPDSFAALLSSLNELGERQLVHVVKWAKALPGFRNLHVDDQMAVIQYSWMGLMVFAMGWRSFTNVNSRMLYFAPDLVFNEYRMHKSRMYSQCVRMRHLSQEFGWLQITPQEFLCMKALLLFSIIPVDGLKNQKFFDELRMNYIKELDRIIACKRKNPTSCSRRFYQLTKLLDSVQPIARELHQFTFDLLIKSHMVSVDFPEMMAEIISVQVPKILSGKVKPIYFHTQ
Put plainly: Inhibition of DHT-induced androgen receptor transactivation in human LNCaP cells at 10 uM after 24 hrs by luciferase reporter gene assay relative to control. The class given is cell-based. In outline: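 LNCaP cells dual-transfected with the probasin luciferase reporter AAR2-luc plus the Renilla vector pRL-null. Cells treated with compound at 10 μM for 24 h with 10 nM DHT. Luminescence read and normalized to Renilla activity. Result expressed as fold induction over unstimulated baseline. Replicates from three independent experiments.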

Assay [3] has as its target T1, Androgen receptor (Homo sapiens). Description: Induction of AR-V7 degradation in human CWR22Rv1 cells at 15 uM after 24 hrs by Western blot analysis. The class given is cell-based. In outline: (§1)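 CWR22Rv1 prostate cancer cells exposed to compound at 15 μM for 24 h. Protein lysates analysed by Western blot for f-AR and AR-V7 expression.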
In general terms: Immunoblotting shows a protein as a band on a membrane.

Assay [4] deals with T2, Steroid 17-alpha-hydroxylase/17,20 lyase (Homo sapiens, UniProt P05093).
T2 sequence (P05093 whole entry): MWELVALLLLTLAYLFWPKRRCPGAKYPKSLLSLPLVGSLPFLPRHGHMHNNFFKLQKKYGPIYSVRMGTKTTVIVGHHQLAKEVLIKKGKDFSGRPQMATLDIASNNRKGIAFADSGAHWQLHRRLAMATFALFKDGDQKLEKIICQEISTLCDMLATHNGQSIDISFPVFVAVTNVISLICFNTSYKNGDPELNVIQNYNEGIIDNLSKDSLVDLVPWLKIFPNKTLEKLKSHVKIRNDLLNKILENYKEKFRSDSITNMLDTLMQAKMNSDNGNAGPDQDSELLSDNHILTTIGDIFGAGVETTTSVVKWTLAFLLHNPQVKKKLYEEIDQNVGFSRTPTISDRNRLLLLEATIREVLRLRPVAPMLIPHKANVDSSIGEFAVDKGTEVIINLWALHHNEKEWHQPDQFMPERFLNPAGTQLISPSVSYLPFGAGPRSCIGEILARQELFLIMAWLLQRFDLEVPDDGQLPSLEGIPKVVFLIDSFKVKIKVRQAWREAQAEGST
Put plainly: Inhibition of CYP17 (unknown origin). In outline: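 CYP17 enzyme activity measured in duplicate over a range of inhibitor concentrations. IC50 read from the dose–response curve as the concentration giving 50% inhibition.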

Assay [5] has as its system CWR22R. Put plainly: Antiproliferative activity against human CWR22Rv1 cells after 7 days by MTT assay. Type of assay: functional, cell-based. The conditions noted are these: 22Rv1, 168 h. The method, boiled down: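 MTT proliferation assay in CWR22Rv1 human prostate cancer cells. GI50, the concentration causing 50% growth inhibition, was read from dose–response curves.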

Assay [6] concerns CWR22R. Put plainly: Antitumor activity against human CWR22Rv1 cells xenografted in SCID mouse assessed as tumor growth inhibition at 0.15 mmol/kg, ip bid administered for 5 days per week relative to control. To be noted: 22Rv1, ip, 120 h, read-out: TGI. Type of assay: functional.
Assay [7] has as its target T1, Androgen receptor (Homo sapiens). Description: Induction of AR-V7 degradation in human CWR22Rv1 cells upto 7.5 uM after 72 hrs by Western blot analysis. Type of assay: cell-based. In outline:
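CWR22Rv1 cells treated across 0 → 7.5 μM for 72 h. Lysates analysed by Western blot for f-AR and AR-V7. EC50 taken from dose–response curves.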

Assay [8] addresses T3, Androgen receptor (Homo sapiens, UniProt P10275).
T3 sequence (P10275 whole entry): T1 sequence (whole entry)
Put plainly: Inhibition of DHT-induced androgen receptor transactivation in human LNCaP cells after 24 hrs by luciferase reporter gene assay relative to control. The class given is cell-based.

In assay [9] the target is T1, Androgen receptor (Homo sapiens). Description: Induction of full length androgen receptor degradation in human CWR22Rv1 cells at 15 uM after 24 hrs by Western blot analysis. The class given is cell-based. The method, boiled down: as §1

Molecules are shown by their SMILES. Calls of active or inactive are those of the source. The calls are words filed in the database; no cut-off is given here.

The IC50 is the midpoint of a concentration-inhibition curve. A low value points to greater potency in that assay. For `CNC(=O)c1ccc(N2C(=S)N(c3ccc(C#N)c(C(F)(F)F)c3)C(=O)C2(C)C)cc1F` [ENZALUTAMIDE], in assay [1], inhibition was half-maximal at 4.85 µM (IC50).
`C[C@]12CC[C@@H]3c4ccc(C(=O)O)cc4CC[C@H]3[C@@H]1CC=C2n1cnc2ccccc21`: the inhibition entry in assay [2] is “Active”. In addition, in assay [3], the outcome was Active.
Take `C[C@]12CC[C@@H]3c4ccc(O)cc4CC[C@H]3[C@@H]1CC=C2n1cnc2ccccc21`: the inhibition result in assay [2] is “Active”. Also, the half-inhibitory concentration (IC50) in assay [4] stood at 25.9 µM; in assay [1], 3.89 µM; in assay [5] it was 0.5 µM.
On to `C[C@]12CC[C@H](OC(=O)n3ccnc3)CC1=CC[C@@H]1[C@@H]2CC[C@]2(C)C(n3cnc4ccccc43)=CC[C@@H]12`, for which the inhibition in vivo at 150 µmol/kg in [6] turned out to be 70%. Further, the outcome in [3] and in assay [7] was Active.
The term EC50 denotes the midpoint of the concentration-response curve. A high value points to weaker potency. `C[C@]12CC[C@H](OC(=S)n3ccnc3)CC1=CC[C@@H]1[C@@H]2CC[C@]2(C)C(n3cnc4ccccc43)=CC[C@@H]12`: the inhibition result in [2] was “Active”. Further, the concentration giving a half-maximal response (EC50) in [8] is less than 0.1 µM. Also, the IC50 in [1] was found to be 9.57 µM; in assay [5], 7.52 µM.
`C[C@]12CC[C@H](O)CC1=CC[C@@H]1[C@@H]2CC[C@]2(C)C(c3cccnc3)=CC[C@@H]12` [ABIRATERONE] returned an IC50 in [4] of 0.048 µM.
For the compound `C[C@]12CCC=CC1=CC[C@@H]1[C@@H]2CC[C@]2(C)C(n3cnc4ccccc43)=CC[C@@H]12`, the inhibition entry in assay [2] was “Active”.
In the case of `C[C@]12CC[C@H](O)CC1=CC[C@@H]1[C@@H]2CC[C@]2(C)C(n3cnc4ccccc43)=CC[C@@H]12` [GALETERONE], the inhibition in vivo at 150 µmol/kg in assay [6] worked out at 60%. In addition, the concentration for half-maximal inhibition (IC50) in assay [4] was found to be 0.14 µM; in assay [1], 3.93 µM; in assay [5] it was 8.91 µM.
`COC(=O)c1ccc2c(c1)CC[C@@H]1[C@@H]2CC[C@]2(C)C(n3cnc4ccccc43)=CC[C@@H]12`: the inhibition entry in assay [2] is “Active”. For the same compound, the concentration for half-maximal inhibition (IC50) in assay [4] was more than 15 µM; in [1] it was 6.91 µM; in assay [5], 8.74 µM.
Turning to `C[C@]12CC[C@@H](n3ccnc3)CC1=CC[C@@H]1[C@@H]2CC[C@]2(C)C(n3cnc4ccccc43)=CC[C@@H]12`, in assay [2], the inhibition entry was “Active”. Besides, the IC50 in assay [1] turned out to be 8.91 µM; in [5] it was 9.88 µM.
The like results for `C[C@]12CC[C@H](OCc3cccnc3)CC1=CC[C@@H]1[C@@H]2CC[C@]2(C)C(n3cnc4ccccc43)=CC[C@@H]12` were, in that order, “Active”, 4.26 µM and 0.81 µM.
On to `C[C@]12CC[C@H](OCc3ccncc3)CC1=CC[C@@H]1[C@@H]2CC[C@]2(C)C(n3cnc4ccccc43)=CC[C@@H]12`, for which the inhibition entry in [2] is “Active”. In [8], this compound showed an EC50 of 1.65 µM. Moreover, the result in [3], in [7] and in assay [9] was Active. Moreover, the IC50 in [4] is more than 15 µM; in assay [1], 2.45 µM; in assay [5] it was 3.24 µM.
In the case of `C[C@]12CC[C@H]3[C@@H](C[C@@H](n4ccnc4)C45CC4CC[C@]35C)[C@@H]1CC=C2n1cnc2ccccc21` (some centres not stated), the inhibition entry in [2] is “Active”. The compound further displayed an EC50 in assay [8] of 0.47 µM. Besides, the IC50 in assay [1] turned out to be 6.61 µM; in assay [5], 12.3 µM.
As for `CO[C@H]1CC[C@@]2(C)C(=CC[C@@H]3[C@@H]2CC[C@]2(C)C(n4cnc5ccccc54)=CC[C@@H]32)C1`, the inhibition result in assay [2] is “Active”. Besides, the IC50 in [4] came to 39 µM; in assay [1], 8.71 µM; in assay [5], 7.5 µM.
With `C[C@]12CC[C@H](OCc3ccccc3)CC1=CC[C@@H]1[C@@H]2CC[C@]2(C)C(n3cnc4ccccc43)=CC[C@@H]12`, the inhibition entry in assay [2] was “Active”. Also, the concentration for half-maximal inhibition (IC50) in assay [1] was 5.12 µM; in assay [5] it was 1.2 µM.
On to `C[C@]12CC[C@H](n3ccnc3)CC1=CC[C@@H]1[C@@H]2CC[C@]2(C)C(n3cnc4ccccc43)=CC[C@@H]12`, for which the inhibition entry in assay [2] is “Active”. This compound also returned an EC50 in assay [8] of 0.19 µM. For the same compound, the result in assay [3], in assay [7] and in assay [9] was Active. Further, the half-maximal inhibitory concentration (IC50) in [4] was determined as 0.48 µM; in assay [1] it was 1.64 µM; in assay [5] it was 2.54 µM.

Values taken from ChEMBL document CHEMBL4477236 (ACS Med Chem Lett, 2016).
